Laboratory results taken from ChEMBL document CHEMBL4330162, “Structure of Hierridin C, Synthesis of Hierridins B and C, and Evidence for Prevalent Alkylresorcinol Biosynthesis in Picocyanobacteria” (J Nat Prod, 2019).
Activity calls are given as the source filed them. The calls are words filed in the database; no cut-off is given here.

Legend:
[1] = test system: Plasmodium falciparum; assay: Antimalarial activity against Plasmodium falciparum 3D7 infected in human erythrocytes after 48 hrs by SYBR Green-1 dye based assay; assay type: functional, organism-based; conditions: 3D7, 48 h
Procedure, shortened: (§1)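 Asexual parasites kept on human erythrocytes in RPMI 1640 with 25 mM HEPES, […] hypoxanthine and 10% AlbuMAX II, pH 7.2. Cultures held at 37 °C under 5% O2 and 3−5% CO2 in N2, and sorbitol-synchronized. SYBR Green I fluorescence read at ex 485/em 535 nm. Percent survival vs untreated; IC50 by nonlinear regression.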

[2] = test system: Plasmodium falciparum; assay: Antimalarial activity against Plasmodium falciparum Dd2 infected in human erythrocytes after 48 hrs by SYBR Green-1 dye based assay; assay type: functional, organism-based; conditions: Dd2, 48 h; procedure, shortened: as §1
[3] = test system: HepG2; assay: Cytotoxicity against human HepG2 cells up to 72 uM after 24 to 48 hrs by MTT assay; assay type: functional, cell-based
Procedure, shortened: (§2)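 Cells seeded at 10^4 cells cm−2 and left 24 h to adhere. Exposed 24 or 48 h to fresh medium containing compound from DMSO (1 μL per 100 μL) at final 3 and 30 μg mL−1. MTT added at 0.5 mg mL−1, formazan dissolved in DMSO, absorbance read at 550 nm. Triplicate.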

[4] = test system: HT-29; assay: Cytotoxicity against human HT-29 cells up to 72 uM after 24 to 48 hrs by MTT assay; assay type: functional, cell-based; procedure, shortened: as §2
[5] = test system: SH-SY5Y; assay: Cytotoxicity against human SH-SY5Y cells up to 72 uM after 24 to 48 hrs by MTT assay; assay type: functional, cell-based; procedure, shortened: as §2
[6] = test system: MG-63; assay: Cytotoxicity against human MG63 cells up to 72 uM after 24 to 48 hrs by MTT assay; assay type: functional, cell-based; procedure, shortened: as §2
[7] = test system: T47D; assay: Cytotoxicity against human T47D cells up to 72 uM after 24 to 48 hrs by MTT assay; assay type: functional, cell-based; procedure, shortened: as §2
[8] = test system: Caco-2; assay: Cytotoxicity against human Caco2 cells up to 72 uM after 24 to 48 hrs by MTT assay; assay type: functional, cell-based; procedure, shortened: as §2
[9] = test system: RKO; assay: Cytotoxicity against human RKO cells up to 72 uM after 24 to 48 hrs by MTT assay; assay type: functional, cell-based; procedure, shortened: as §2

IC50 [1] [µM]	IC50 [2] [µM]	Compound	Activity [3]	Activity [4]	Activity [5]	Activity [6]	Activity [7]	Activity [8]	Activity [9]
2.1	2.3	CCCCCCCCCCCCCCCc1cc(OC)cc(OC)c1O							
1.5	2.3	CCCCCCCCCCCCCCCc1c(O)c(OC)cc(OC)c1Cl	inactive	inactive	inactive	inactive	inactive	inactive	inactive
